The source made the active and inactive calls. No cut-off for these calls is given here.
Tests used:
[1] = Binding affinity to synthetic HTG21 telomere assessed as change in G-qudraplex DNA melting temperature at 1 uM by FRET method
CA46 [2] = test: Induction of senescence in human CA46 cells at 0.06 uM administered continuously for 16 days by senescence-associated beta-galactosidase assay; type: functional, cell-based
How it was run: (§1)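 Cells were treated continuously with 0.06 µM ligand or 0.1% DMSO for 16 days. They were fixed in 2% formaldehyde/0.2% glutaraldehyde for 15 min at room temperature, washed in PBS, and stained overnight at 37 °C with 1 mg/mL X-Gal stain solution.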

HL-60 [3] = test: Decrease in telomere length in human HL60 cells at 0.03 uM after 16 days by telomeric restriction fragment length assay; type: functional, cell-based
How it was run: (§2)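 Cells were reseeded every 4 days with continuous compound or 0.1% DMSO for 16 days. Genomic DNA was cut with HinfI/RsaI and run on 0.8% agarose. It was then Southern blotted and probed with a DIG-labelled telomeric repeat probe, detected by anti-DIG alkaline phosphatase chemiluminescence to give TRF length.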

[4] = Inhibition of amplification of synthetic HTG21 telomere assessed as G-quadruplex stabilization by PCR
How it was run: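 PCR stop assay with HTG21 and its partial complementary oligonucleotide (10 pmol each), 0.16 mM dNTP, 2.5 U Taq and test compound. Program: 94 °C for 3 min, then 30 cycles of 94/58/72 °C for 30 s each. Products run on 15% native PAGE and silver stained. IC50 taken from band optical density as 50% inhibition of PCR.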

HL-60 [5] = test: Induction of senescence in human HL60 cells at 0.06 uM administered continuously for 16 days by senescence-associated beta-galactosidase assay; type: functional, cell-based
How it was run: as §1

CA46 [6] = test: Decrease in telomere length in human CA46 cells at 0.06 uM after 16 days by telomeric restriction fragment length assay; type: functional, cell-based
How it was run: as §2

[7] = Binding affinity to synthetic HTG21 telomere assessed as conversion of preformed hybrid-type G-quadruplex to antiparallel G-quadruplex structure at 5 uM in presence of K+ ions by CD spectroscopy
How it was run: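 CD on HTG21 at 5 µM strand in 10 mM Tris-HCl pH 7.4 with 100 mM KCl. Sample heated to 95 °C for 5 min, slowly cooled, held at 4 °C overnight. Titrated with 0–5 mol equiv compound. Scans from 230–450 nm at 25 °C, buffer baseline subtracted, at least three scans averaged.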

[8] = biological target: Telomerase reverse transcriptase (Homo sapiens, UniProt O14746); test: Inhibition of telomerase in human MCF7 cells by cell-free telomerase repeat amplification protocol assay
How it was run: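 Modified TRAP using 100 ng of MCF-7 extract in 20 mM Tris-HCl pH 8.0 with 63 mM KCl, 1.5 mM MgCl2, 1 mM EGTA, 50 µM dNTPs, primers TSG4/TS/CXext/NT and a TSNT internal control. Compound or water added, 30 min elongation at 30 °C, then 30 PCR cycles. Read-out by 10% native PAGE with silver stain; TelIC50 from band optical density.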

CA46 [9] = test: Growth inhibition in human CA46 cells at 0.06 uM after 12 days; type: functional, cell-based
How it was run: (§3)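 Long-term culture: 1.0 × 10^5 cells per flask with ligand at 0.03 or 0.06 µM, or 0.1% DMSO. Every 4 days cells were counted and reseeded at 1.0 × 10^5 with fresh treatment, for 16 days. Each point done three times.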

HL-60 [10] = test: Growth inhibition in human HL60 cells at 0.06 uM after 12 days; type: functional, cell-based
How it was run: as §3

HL-60 [11] = test: Cytotoxicity against human HL60 cell after 48 hrs by MTT assay; type: functional, cell-based; settings: HL-60, 48 h
How it was run: (§4)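 MTT assay: cells seeded at 1.0 × 10^3 per well in RPMI-1640 with 10% FBS and exposed to a range of ligand concentrations for 48 h at 37 °C, 5% CO2. MTT added for 4 h, formazan dissolved in DMSO, OD read at 570 nm. Each dose run in triplicate; IC50 from mean OD versus concentration curves.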

CA46 [12] = test: Growth inhibition in human CA46 cells assessed as increase in population doubling time at 0.03 uM; type: functional, cell-based
How it was run: as §3

[13] = Binding affinity to synthetic [d(T2AG3)] oligonucleotide assessed as increase in DNA melting temperature by NMR spectroscopy
How it was run: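 1H NMR thermal denaturation of d(T2AG3) at 0.5 mM in 90% H2O/10% D2O with 150 mM KCl and 25 mM potassium phosphate pH 7.0. Spectra recorded every 5 °C from 25–90 °C after 15 min equilibration at each step, Watergate water suppression.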

HL-60 [14] = test: Growth inhibition in human HL60 cells assessed as increase in population doubling time at 0.03 uM; type: functional, cell-based
How it was run: as §3

CA46 [15] = test: Cytotoxicity against human CA46 cell after 48 hrs by MTT assay; type: functional, cell-based; settings: CA46, 48 h
How it was run: as §4

[16] = Binding affinity to synthetic [d(T2AG3)] oligonucleotide by NMR spectroscopy
How it was run: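 1H NMR titration at 25 °C of HPLC-purified d(T2AG3) at 0.5 mM in 90% H2O/10% D2O with 150 mM KCl and 25 mM potassium phosphate pH 7.0. Watergate water suppression; imino proton shifts monitored.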

HL-60 [17] = test: Decrease in telomere length in human HL60 cells at 0.06 uM after 16 days by telomeric restriction fragment length assay; type: functional, cell-based
How it was run: as §2

[18] = Binding affinity to synthetic HTG21 telomere by competition dialysis method
How it was run: (§5)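 Competition dialysis, Tris-HCl 10 mM pH 7.4 with 100 mM NaCl. Each nucleic acid (0.5 mL, 45 µM monomeric unit) in a 1000 MWCO dialysis unit, all dialyzed together against a common ligand solution for 24 h at room temperature. DNA samples brought to 1% SDS. Total ligand in each tube and free ligand in dialysate read by absorbance (425 or 415 nm). Bound = total − free.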

[19] = Binding affinity to synthetic Pu27 oligonucleotide by competition dialysis method
How it was run: as §5

[20] = Binding affinity to synthetic HT7 oligonucleotide by competition dialysis method
How it was run: as §5

Chain of Telomerase reverse transcriptase (O14746 whole entry): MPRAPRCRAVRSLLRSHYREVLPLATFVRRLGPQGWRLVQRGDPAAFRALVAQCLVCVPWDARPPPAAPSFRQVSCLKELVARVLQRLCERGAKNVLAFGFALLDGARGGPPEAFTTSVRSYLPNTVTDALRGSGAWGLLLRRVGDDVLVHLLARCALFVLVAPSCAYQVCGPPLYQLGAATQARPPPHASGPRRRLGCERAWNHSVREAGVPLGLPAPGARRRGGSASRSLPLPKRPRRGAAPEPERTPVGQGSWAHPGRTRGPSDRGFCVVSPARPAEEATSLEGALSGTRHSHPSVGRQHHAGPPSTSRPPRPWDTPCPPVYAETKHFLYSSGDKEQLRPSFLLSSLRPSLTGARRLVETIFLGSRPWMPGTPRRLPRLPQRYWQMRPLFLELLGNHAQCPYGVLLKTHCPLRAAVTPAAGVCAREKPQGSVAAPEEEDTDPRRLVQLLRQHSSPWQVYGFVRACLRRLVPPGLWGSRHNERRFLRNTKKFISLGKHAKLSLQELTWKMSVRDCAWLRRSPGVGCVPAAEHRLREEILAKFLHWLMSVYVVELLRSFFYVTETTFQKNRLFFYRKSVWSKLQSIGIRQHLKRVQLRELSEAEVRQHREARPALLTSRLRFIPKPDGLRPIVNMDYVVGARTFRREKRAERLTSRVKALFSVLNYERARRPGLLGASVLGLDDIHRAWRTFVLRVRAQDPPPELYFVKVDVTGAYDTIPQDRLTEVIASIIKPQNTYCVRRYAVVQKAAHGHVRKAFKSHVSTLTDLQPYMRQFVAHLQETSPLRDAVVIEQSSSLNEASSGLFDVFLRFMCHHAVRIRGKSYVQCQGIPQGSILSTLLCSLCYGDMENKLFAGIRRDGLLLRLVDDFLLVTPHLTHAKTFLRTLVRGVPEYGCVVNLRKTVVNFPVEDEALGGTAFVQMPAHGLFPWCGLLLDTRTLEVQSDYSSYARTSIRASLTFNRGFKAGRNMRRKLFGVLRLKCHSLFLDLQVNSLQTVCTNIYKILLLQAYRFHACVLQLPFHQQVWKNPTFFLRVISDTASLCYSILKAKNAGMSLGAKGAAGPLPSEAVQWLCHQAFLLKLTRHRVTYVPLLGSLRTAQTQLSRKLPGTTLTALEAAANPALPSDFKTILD

Row | Compound | ΔTm [1] [°C] | IC50 [4] [µM] | Activity [7] | IC50 [8] [µM] | other results
1 | CN(C)CCCNc1c2ccccc2[n+](C)c2c1[nH]c1ccc(F)cc12 | 14 | 8 | Active | 0.31 | Activity (CA46 [2]): Active; Activity (HL-60 [3]): Active; Activity (HL-60 [5]): Active; Activity (CA46 [6]): Active; Activity (CA46 [9]): Active; Activity (HL-60 [10]): Active; IC50 (HL-60 [11]): 1.21 µM; Activity (CA46 [12]): Active; ΔTm [13]: 25 °C; Activity (HL-60 [14]): Active; IC50 (CA46 [15]): 1.36 µM; Activity [16]: Active; Activity (HL-60 [17]): Active
2 | CCN(CC)CCCNc1c2ccccc2[n+](C)c2c1oc1ccccc12 | 15 | 5.7 | Active |  | 
3 | CCN(CC)CCCNc1c2ccccc2[n+](C)c2c1[nH]c1ccc(F)cc12 | 18 | 5 | Active | 0.2 | 
4 | C[n+]1c2ccccc2c(NCCCN2CCOCC2)c2[nH]c3ccccc3c21 | 12 | > 20 | Active |  | 
5 | CCN(CC)CCCNc1c2ccccc2[n+](C)c2c1[nH]c1ccccc12 | 19 | 5.1 | Active | 0.16 | 
6 | CN(C)CCNc1c2ccccc2[n+](C)c2c1[nH]c1c(F)cc(F)cc12 | 11 | > 20 | Active |  | 
7 | CCN(CC)CCNc1c2ccccc2[n+](C)c2c1[nH]c1ccc(F)cc12 | 12 | 18 | Active |  | 
8 | CN(C)CCCNc1c2ccccc2[n+](C)c2c1[nH]c1ccccc12 | 17 | 4.5 | Active | 0.22 | Activity [18]: Active; Activity [19]: Active; Activity [20]: Active
9 | C[n+]1c2ccccc2c(NCCO)c2oc3ccccc3c21 | 4 | > 20 | Active |  | 
10 | C[n+]1c2ccccc2c(NCCCN2CCOCC2)c2oc3ccccc3c21 | 13 | 18 | Active |  | 
11 | CCN(CC)CCNc1c2ccccc2[n+](C)c2c1oc1ccccc12 | 12 | 13 | Active |  | 
12 | C[n+]1c2ccccc2c(NCCCO)c2oc3ccccc3c21 | 10 | > 20 | Active |  | 
13 | C[n+]1c2ccccc2c(NCCN2CCOCC2)c2[nH]c3ccccc3c21 | 10 | > 20 | Active |  | 
14 | CN(C)CCNc1c2ccccc2[n+](C)c2c1[nH]c1ccccc12 | 13 | 10.3 | Active |  | 
15 | C[n+]1c2ccccc2c(NCCO)c2[nH]c3ccccc3c21 | 5 | > 20 | Active |  | 
16 | CN(C)CCNc1c2ccccc2[n+](C)c2c1oc1ccccc12 | 11 | 11.5 | Active |  | 
17 | C[n+]1c2ccccc2c(NCCN2CCOCC2)c2oc3ccccc3c21 | 9 | > 20 | Active |  | 
18 | CN(C)CCCNc1c2ccccc2[n+](C)c2c1oc1ccccc12 | 14 | 6.1 | Active | 0.37 | 
19 | C[n+]1c2ccccc2c(NCCCO)c2[nH]c3ccccc3c21 | 7 | > 20 | Active |  | 
20 | CN(C)CCNc1c2ccccc2[n+](C)c2c1[nH]c1ccc(F)cc12 | 14 | 13 | Active |  | 
21 | CN(C)CCCNc1c2ccccc2nc2c1[nH]c1ccccc12 | 9 | > 20 |  | 0.63 | 
22 | CCN(CC)CCNc1c2ccccc2[n+](C)c2c1[nH]c1ccccc12 | 12 | 12 | Active |  | 
23 | CN(C)CCCNc1c2ccccc2[n+](C)c2c1[nH]c1c(F)cc(F)cc12 | 15 | 9 | Active | 0.4 | 
24 | CCN(CC)CCCNc1c2ccccc2[n+](C)c2c1[nH]c1c(F)cc(F)cc12 | 15 | 5.5 | Active | 0.27 | 
25 | CCN(CC)CCNc1c2ccccc2[n+](C)c2c1[nH]c1c(F)cc(F)cc12 | 11 | 15 | Active |  | 
